Active and inactive are the calls of the source.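 The calls were made as follows: active = MIC at a fourfold reduction of 10 µM or lower; inactive = MIC at a fourfold reduction above 10 µM.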
Legend:
[1] = test system: IMP-1 P. aeruginosa KN20 growth with imipenem, OD600; assay: imipenem potentiation in IMP-1 P. aeruginosa isolate, late-stage follow-up, VIM-2 MBL inhibitor project, strain KN20, clinical isolate, powder samples (AID 624095)
Method in brief: (§1)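 Assay system – log-phase bacterial cells in broth · Medium – CAMHB · Probe or stimulus – imipenem, two-fold titration · Compound – checkerboard two-fold serial dilutions, compound across rows · Incubation – ≥18 h aerobic incubation at 37 °C · Technique – absorbance turbidity · Evaluation – MIC per CLSI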

[2] = as above; settings: IMP-1 P. aeruginosa KN20 growth with imipenem, OD600; measured here: max imipenem fold potentiation; stronger effect = higher value
Method in brief: as §1

MIC [1] | Structure (SMILES) | fold potentiation [2]
> 50 µM (inactive) | O=C(CN1C(=O)/C(=C/c2c(Cl)cccc2Cl)SC1=S)NN1CCNCC1 | 
> 100 µM (inactive) | CCN(CC)OC(=O)CN1C(=O)/C(=C/c2c(Cl)cccc2Cl)SC1=S | 
> 100 µM (inactive) | O=C(CN1C(=O)/C(=C/c2c(Cl)cccc2Cl)SC1=S)NN1CCCCC1 | 
> 50 µM (inactive) | O=C(CN1C(=O)/C(=C/c2c(Cl)cccc2Cl)SC1=S)NN1CCN(C(=O)c2ccccc2)CC1 | 
> 50 µM (inactive) | O=C(CN1C(=O)/C(=C/c2c(Cl)ccc(Cl)c2Cl)SC1=S)NCc1ccccn1 | 
> 50 µM (inactive) | O=C(CN1C(=O)/C(=C/c2c(Cl)ccc(Cl)c2Cl)SC1=S)NN1CCCCC1 | 
> 100 µM (inactive) | CN1CCN(NC(=O)CN2C(=O)/C(=C/c3c(Cl)cccc3Cl)SC2=S)CC1 | 
> 50 µM (inactive) | O=C(CN1C(=O)/C(=C/c2c(Cl)ccc(Cl)c2Cl)SC1=S)NN1CCNCC1 | 
> 50 µM (inactive) | CN1CCN(NC(=O)CN2C(=O)/C(=C/c3c(C(F)(F)F)ccc(Cl)c3Cl)SC2=S)CC1 | 
> 50 µM (inactive) | CN1CCN(NC(=O)CN2C(=O)/C(=C/c3c(F)cccc3C(F)(F)F)SC2=S)CC1 | 
> 50 µM (inactive) | CC(=O)N1CCN(NC(=O)CN2C(=O)/C(=C/c3c(Cl)cccc3Cl)SC2=S)CC1 | 
> 50 µM (inactive) | CC(C)(C)OC(=O)N1CCN(NC(=O)CN2C(=O)/C(=C/c3c(Cl)ccc(Cl)c3Cl)SC2=S)CC1 | 
> 100 µM (inactive) | O=C(O)CN1C(=O)/C(=C/c2c(Cl)cccc2Cl)SC1=S | 
> 100 µM (inactive) | CC(C)(C)OC(=O)N1CCN(NC(=O)CN2C(=O)/C(=C/c3c(Cl)cccc3Cl)SC2=S)CC1 | 
> 50 µM (inactive) | CN1CCN(NC(=O)CN2C(=O)/C(=C/c3c(Cl)ccc(C(F)(F)F)c3Cl)SC2=S)CC1 | 2
> 50 µM (inactive) | CN1CCN(NC(=O)CN2C(=O)/C(=C/c3c(Cl)ccc(Cl)c3Cl)SC2=S)CC1 | 2
> 50 µM (inactive) | O=C(CN1C(=O)/C(=C/c2c(Cl)cccc2Cl)SC1=S)NN1CCN(Cc2ccccc2)CC1 | 
> 50 µM (inactive) | CC(C)N1CCN(NC(=O)CN2C(=O)/C(=C/c3c(Cl)cccc3Cl)SC2=S)CC1 | 
> 100 µM (inactive) | O=C(CN1C(=O)/C(=C/c2c(Cl)cccc2Cl)SC1=S)NCc1ccccn1 | 
> 50 µM (inactive) | O=C(O)CN1C(=O)/C(=C/c2c(F)cccc2C(F)(F)F)SC1=S | 
> 50 µM (inactive) | CN1CCN(C(=O)CN2C(=O)/C(=C/c3c(Cl)ccc(Cl)c3Cl)SC2=S)CC1 | 
> 50 µM (inactive) | CN1CCN(NC(=O)CN2C(=O)/C(=C/c3c(F)cccc3Cl)SC2=S)CC1 | 2

From PubChem BioAssay AID624095 (The Scripps Research Institute Molecular Screening Center, 2012)
